An excerpt weighted towards active compounds, which were near 4.5% of everything screened.
STAT1 act: increases IFN-gamma driven STAT1 reporter signal; NIH 3T3 STAT1-luciferase reporter, luminescence; 100% = IFN-gamma alone, no compound; activation (% of control), % at 5.5 µM; 200,000 tested, 2.6% active; AID 932;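 active = activation above the screen-wide mean activation plus 3 SD, cut at about 130% in these data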;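 note: raw ratio to IFN-gamma control signal so 100% means no change and 0% no light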
PERK inhibitor: blocks human PERK kinase; Q9NZJ5; CHO PERK-DD fusion, SEAP luminescence translation reporter; inhibition, % at 5.6 µM; 220,000 tested, 0.17% active; AID 1416;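 active = inhibition above the mean inhibition of all tested compounds plus 3 SD, set separately per screening campaign, cut at about 2.9% in these data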;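 note: PERK kinase domain activated by AP20187 dimerizer at 100 nM; 0% = DMSO with dimerizer and 100% = rapamycin at 8.4 µM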
AHR act: activates the human aryl hydrocarbon receptor; P35869; activation, % at 5 µM; AID 2796; 320,000 tested, 2.5% active; AHR-responsive luciferase reporter cells, luminescence; in the data active = activation above about 47%;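 note: 0% = vehicle wells and 100% = reference agonist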
Target sequence (P35869 whole entry, looked up): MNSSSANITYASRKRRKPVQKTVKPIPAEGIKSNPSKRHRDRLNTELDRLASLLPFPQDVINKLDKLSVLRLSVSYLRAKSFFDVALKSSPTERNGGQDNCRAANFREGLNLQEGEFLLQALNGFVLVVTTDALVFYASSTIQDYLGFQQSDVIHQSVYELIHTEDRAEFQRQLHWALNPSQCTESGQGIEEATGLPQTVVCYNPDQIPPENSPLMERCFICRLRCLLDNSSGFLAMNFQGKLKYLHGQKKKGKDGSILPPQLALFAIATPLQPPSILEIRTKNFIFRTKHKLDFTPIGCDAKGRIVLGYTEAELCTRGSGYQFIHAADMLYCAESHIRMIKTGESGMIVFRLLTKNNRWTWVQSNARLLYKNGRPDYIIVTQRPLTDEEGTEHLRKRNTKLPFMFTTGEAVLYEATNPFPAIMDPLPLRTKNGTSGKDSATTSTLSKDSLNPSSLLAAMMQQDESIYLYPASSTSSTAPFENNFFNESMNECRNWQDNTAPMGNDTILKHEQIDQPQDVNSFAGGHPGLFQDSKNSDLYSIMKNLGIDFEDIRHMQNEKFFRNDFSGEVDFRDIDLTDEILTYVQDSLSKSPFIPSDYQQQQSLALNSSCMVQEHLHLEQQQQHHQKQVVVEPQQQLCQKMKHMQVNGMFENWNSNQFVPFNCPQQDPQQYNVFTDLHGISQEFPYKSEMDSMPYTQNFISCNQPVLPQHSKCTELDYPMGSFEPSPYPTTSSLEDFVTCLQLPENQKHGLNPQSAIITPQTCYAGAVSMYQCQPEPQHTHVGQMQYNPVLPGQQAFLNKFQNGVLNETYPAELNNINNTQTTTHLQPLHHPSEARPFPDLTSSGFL
NF-kB neuron act: raises NF-kB expression in human neuronal cells | NF-kB reporter expression; stronger effect = higher value | fold change at 12.5 µM | 190,000 tested, 1.6% active; in the data active = fold change above about 3.3
APP 5'UTR act: APP 5'UTR luciferase reporter activation; SH-SY5Y APP 5'UTR luciferase reporter, luminescence; zero percent = DMSO vehicle wells; activation, % at 2 µM; 190,000 tested, 1% active; AID 1276;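 active = activation above a set limit, based on mean plus 3 SD of controls, cut at about 140% in these data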
MDM2 E3 inh: blocks human Mdm2 ubiquitin ligase activity | Q00987 | cell-based MDM2 ubiquitination luciferase reporter, 2 h; 0 = plate control, 100 = twice control, blank-subtracted | signal enhancement, % at 5 µM | 210,000 tested, 0.11% active | AID 1230;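 active = signal enhancement of 30% or more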;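 note: luminescence tracks abundance of the self-degrading MDM2-luciferase fusion protein; higher signal means inhibition of MDM2 E3 ligase activity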
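System: stable MDM2–luciferase fusion reporter cells / Input: 2000 cells seeded into each well / Schedule: 4 h settle plus 2 h compound, 37 °C / Compound: single-point 5 µM / Buffer or medium: cells held in DMEM / Benchmarks: control and blank well means / Evaluation: percent signal gain over controls, blank-subtracted / Measured by: luciferase luminescence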
AHR act confirm: confirmation of human aryl hydrocarbon receptor activators. shares compounds with AHR act. human cells, AHR-responsive luciferase reporter, luminescence. activation, % at 9 µM. 2,300 tested, 87% active; in the data active = activation above about 49%;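 note: HepG2 hepatoma cells carrying a DRE-driven firefly luciferase reporter; 0% = vehicle wells and 100% = reference agonist wells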
PXR counter: counter-screen for AHR activators: human PXR activators. shares compounds with AHR act. cell-based PXR reporter, luciferase luminescence. activation, % at 11.6 µM. 2,300 tested, 88% active. AID 434939; in the data active = activation above about 11%;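 note: human hepatoma DPX-2 cells expressing full-length human PXR; 0% = DMSO and 100% = reference agonist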
* = called active by the depositor; · = no result shown.

SMILES	STAT1 act	PERK inhibitor	AHR act	NF-kB neuron act	APP 5'UTR act	MDM2 E3 inh	AHR act confirm	PXR counter
Nc1c(-c2ccc(Cl)cc2)cnc2ncnn12	96	1	0	1	12	10	·	·
COc1ccc(C(CNC(=O)CSc2ccc(Br)cc2)N2CCOCC2)cc1 (stereo unspecified)	·	·	2	·	·	·	·	·
Cc1[nH]c2ccccc2c1/C=N/NC(=O)Cc1cccs1	105	1	100*	1	-19	4	72*	38*
O=C(NC(=S)Nc1ccccc1N1CCCC1)c1ccccc1[N+](=O)[O-]	98	-1	6	0.7	0	-13	·	·
COc1ccccc1C(=O)Nc1ccc2c3c(cccc13)CC2	132*	0	83*	1.5	48	11	35	85*
Cc1ccc(-n2ncc(Cl)c2C(=O)NC2CC2)cc1	141*	1	90*	3	98	-7	136*	21*
Cc1nc(-c2coc3cc(C)c(N=O)c(O)c3/c2=N\N)cs1	104	1	-3	1.1	-16	-16	·	·
C/C(=N\NC(=O)c1c(C)nc2ccccn12)c1cccc([N+](=O)[O-])c1	92	-1	12	1.1	2	2	·	·
COc1ccc(Cl)cc1NCCC(O)c1ccc(F)cc1 (stereo unspecified)	·	·	89*	·	·	·	21	40*
COc1ccc(O)c(-c2cc(-c3ccccc3Cl)[nH]n2)c1	·	·	124*	·	·	·	273*	22*
Cn1c(SCC(=O)NCCc2ccccc2)nc2c([nH]c3ccccc32)c1=O	90	0	118*	1	15	-9	91*	115*
COCCNC(=S)N=Nc1c(O)[nH]c2c(C)cc(C)cc12	100	0	116*	1.3	8	-5	93*	71*
O=C1N/C(=N\N=C\c2ccco2)SC1Cc1ccccc1[N+](=O)[O-] (stereo unspecified)	·	1	83*	·	·	·	71*	28*
Cc1ccc(S(=O)(=O)N2CCOCC2)cc1NC(=O)COC(=O)C1(C)CC1(Cl)Cl (stereo unspecified)	·	·	0	·	·	·	·	·
Cc1ccc(NC(=O)c2ccsc2)cc1NS(C)(=O)=O	·	·	84*	·	·	·	95*	33*
CN(Cc1cnccn1)C(=O)CC1C(=O)NCCN1Cc1c(F)cccc1Cl (stereo unspecified)	·	0	2	·	·	-18	·	·
COc1ccc(NC(=O)c2ccco2)cc1NC(=O)c1ccccc1F	·	·	87*	·	·	·	95*	12*
Cc1cccc(N2C(=O)CN=C2Nc2nc(C)cc(C)n2)c1	94	-1	92*	1.1	5	-17	82*	25*
Cn1c(SCC(=O)N/N=C/C=C\c2ccccc2[N+](=O)[O-])nc2ccccc21	90	0	108*	1.1	12	-5	55*	81*
CCCc1nc(SC)[nH]c(=O)c1C	·	1	-1	·	·	-9	·	·
N=c1n(N)c2ccccc2n1CC(=O)c1ccc(Br)cc1	·	·	83*	·	·	·	86*	10
O=C(N/N=C/c1cc(Br)cs1)c1c[nH]c2ccccc12	·	0	91*	·	·	-10	145*	26*
CCC(C)C(=O)Nc1nc(C)c(-c2csc(Nc3cc(Cl)ccc3OC)n2)s1 (stereo unspecified)	106	-1	85*	0.91	19	-1	56*	30*
Cc1nnsc1C(=O)Nc1ccc(Cl)cc1	96	0	106*	1.1	-3	·	64*	26*
COc1ccccc1NC(=O)c1ccc2c(c1)nnn2C	100	0	95*	1.4	1	2	74*	·
SMILES	STAT1 act	PERK inhibitor	AHR act	NF-kB neuron act	APP 5'UTR act	MDM2 E3 inh	AHR act confirm	PXR counter
Cc1cc(C(C)(C)C)cc(C)c1S(=O)(=O)N1CC(=O)Nc2ccccc21	·	0	2	·	·	-12	·	·
COc1ccc(Oc2nc(-c3cccnc3)nc3ccccc23)cc1	·	-2	4	·	·	-9	·	·
COc1cccc(-c2nc(-c3ccc(Br)o3)no2)c1	·	2	86*	·	·	-41	136*	28*
O=C(CN1C2=NCCN2c2ccccc21)c1ccc(Br)s1	97	-1	94*	1.2	8	-9	81*	14*
CCOc1ccc(OCCC(=O)OCC(=O)NCCc2ccc(S(N)(=O)=O)cc2)cc1	·	·	-1	·	·	·	·	·
C/C(=N\Nc1nc2ccccc2s1)c1ccc2c(c1)OCO2	121	0	90*	3.4*	47	-9	112*	31*
Cc1cc(C)c(C#N)c(Nc2ccc3c(c2)OCCO3)n1	100	-1	86*	1.2	12	-21	103*	22*
COc1ccc(NC(=O)C2CCCCC2)cc1S(=O)(=O)N1CCOCC1	·	·	-2	·	·	·	·	·
COC(=O)C(CC(=O)O)NCc1ccco1 (stereo unspecified)	·	1	-1	·	·	-8	·	·
CN(C)CC(C)(C)CNC(=O)c1cc(=O)c2ccccc2o1	103	0	0	1.1	·	-10	·	·
O=C1NN(c2ccccc2)C(=O)/C1=C/c1ccc(-c2ccc(Cl)c(C(=O)O)c2)o1	101	1	·	1.1	11	-8	·	·
COc1ccccc1NC(=O)C(=N\O)/C(C)=N/O	98	1	89*	1.1	23	4	116*	25*
Cc1ccc(/C=C(\NC(=O)c2ccccc2)C(=O)NC2CCN(Cc3ccccc3)CC2)o1	·	·	-4	·	·	·	·	·
C/C(=C\C(=O)c1cccnc1)Nc1ccc(O)cc1	113	0	20	0.68	·	-15	·	·
S=C(NCc1ccco1)Nc1ccc(Cl)c(Cl)c1	97	0	-1	1	7	-13	·	·
O=C(Nc1cccc(Cl)c1)NC1CCS(=O)(=O)C1 (stereo unspecified)	·	·	2	·	·	·	·	·
CCc1ccccc1S(=O)(=O)Cc1ccc(C(=O)N2CCN(c3ccccn3)CC2)o1	103	1	84*	0.5	6	-8	65*	107*
C=CCSc1nnc(NC(=O)CN2C(=O)NC3(CCCC3)C2=O)s1	·	·	0	·	·	·	·	·
CCn1c(=O)cc(OCC(=O)NCc2ccc(C)o2)c2ccccc21	100	0	96*	2	-8	2	46	25*
Cc1ccc(C(=O)NNC(=O)CSc2nnc(-c3ccncc3)n2C)cc1	98	0	-1	1.1	10	12	·	·
O=C(NN1C(=O)c2ccccc2NC1c1ccccn1)c1ccccc1 (stereo unspecified)	97	0	2	1.2	-13	-22	·	·
COc1ccc(N(CC(=O)NCc2ccc(F)cc2)C(=O)Cn2nnc(-c3ccc(C)o3)n2)cc1OC	·	·	1	·	·	·	·	·
Cc1cc(C(=O)CSc2nc3ccc(Cl)cc3[nH]2)c(C)n1CC1CCCO1 (stereo unspecified)	91	0	29	0.68	3	-17	·	·

Source: PubChem
